Assay results from ChEMBL document CHEMBL1125392, “Antitumor agents. 124. New 4 beta-substituted aniline derivatives of 6,7-O,O-demethylene-4'-O-demethylpodophyllotoxin and related compounds as potent inhibitors of human DNA topoisomerase II” (J Med Chem, 1992).

Tested on: Nucleic Acid
Assay: Effect on cellular protein DNA complex formation(%) at 10 uM in comparison with etoposide
Assay type: functional

| Compound | Complex formation [%] |
| --- | --- |
| COc1cc([C@@H]2c3cc(O)c(O)cc3[C@@H](Nc3cccc(O)c3)[C@H]3COC(=O)[C@H]23)cc(OC)c1OC | 4 |
| COc1cc([C@@H]2c3cc(O)c(O)cc3[C@@H](Nc3cccc(O)c3)[C@H]3COC(=O)[C@H]23)cc(OC)c1O | 18 |
| COc1cc([C@@H]2c3cc4c(cc3[C@@H](Nc3ccc(C#N)cc3)[C@H]3COC(=O)[C@H]23)OCO4)cc(OC)c1O | 211 |
| COc1cc([C@@H]2c3cc(O)c(O)cc3[C@@H](Nc3ccc(F)cc3)[C@H]3COC(=O)[C@H]23)cc(OC)c1OC | 11 |
| COc1cc2c(cc1OC)[C@@H](Nc1ccc(C#N)cc1)[C@H]1COC(=O)[C@@H]1[C@@H]2c1cc(OC)c(OC)c(OC)c1 | 12 |
| COc1cc2c(cc1OC)[C@@H](Nc1ccc([N+](=O)[O-])cc1)[C@H]1COC(=O)[C@@H]1[C@@H]2c1cc(OC)c(OC)c(OC)c1 | 8 |
| COc1cc([C@@H]2c3cc(O)c(O)cc3[C@@H](Nc3ccc(F)cc3)[C@H]3COC(=O)[C@H]23)cc(OC)c1O | 52 |
| COc1cc([C@@H]2c3cc(O)c(O)cc3[C@@H](Nc3ccc(C#N)cc3)[C@H]3COC(=O)[C@H]23)cc(OC)c1O | 62 |
| COc1cc([C@@H]2c3cc(O)c(O)cc3[C@@H](Nc3ccc([N+](=O)[O-])cc3)[C@H]3COC(=O)[C@H]23)cc(OC)c1O | 99 |
| COc1cc([C@@H]2c3cc4c(cc3[C@@H](O[C@@H]3O[C@@H]5CO[C@@H](C)O[C@H]5[C@H](O)[C@H]3O)[C@H]3COC(=O)[C@H]23)OCO4)cc(OC)c1O [ETOPOSIDE] | 100 |
| COc1cc([C@@H]2c3cc(O)c(O)cc3[C@@H](Nc3ccc(C#N)cc3)[C@H]3COC(=O)[C@H]23)cc(OC)c1OC | 33 |
| CCOC(=O)c1ccc(N[C@@H]2c3cc(O)c(O)cc3[C@@H](c3cc(OC)c(O)c(OC)c3)[C@H]3C(=O)OC[C@@H]32)cc1 | 138 |
| COc1cc2c(cc1OC)[C@@H](Nc1ccc(C#N)cc1)[C@H]1COC(=O)[C@@H]1[C@@H]2c1cc(OC)c(O)c(OC)c1 | 125 |
| COc1cc([C@@H]2c3cc4c(cc3[C@@H](Nc3ccc([N+](=O)[O-])cc3)[C@H]3COC(=O)[C@H]23)OCO4)cc(OC)c1O | 323 |
| COc1cc2c(cc1OC)[C@@H](Nc1ccc([N+](=O)[O-])cc1)[C@H]1COC(=O)[C@@H]1[C@@H]2c1cc(OC)c(O)c(OC)c1 | 75 |
| CCOC(=O)c1ccc(N[C@@H]2c3cc(OC)c(OC)cc3[C@@H](c3cc(OC)c(OC)c(OC)c3)[C@H]3C(=O)OC[C@@H]32)cc1 | 9 |
| CCOC(=O)c1ccc(N[C@@H]2c3cc(O)c(O)cc3[C@@H](c3cc(OC)c(OC)c(OC)c3)[C@H]3C(=O)OC[C@@H]32)cc1 | 22 |
| COc1cc2c(cc1OC)[C@@H](Nc1ccc(F)cc1)[C@H]1COC(=O)[C@@H]1[C@@H]2c1cc(OC)c(OC)c(OC)c1 | 8 |
| COc1cc([C@@H]2c3cc4c(cc3[C@@H](Nc3ccc(F)cc3)[C@H]3COC(=O)[C@H]23)OCO4)cc(OC)c1O | 213 |
| COc1cc2c(cc1OC)[C@@H](Nc1ccc(F)cc1)[C@H]1COC(=O)[C@@H]1[C@@H]2c1cc(OC)c(O)c(OC)c1 | 108 |
| CCOC(=O)c1ccc(N[C@@H]2c3cc(OC)c(OC)cc3[C@@H](c3cc(OC)c(O)c(OC)c3)[C@H]3C(=O)OC[C@@H]32)cc1 | 127 |
| CCOC(=O)c1ccc(N[C@@H]2c3cc4c(cc3[C@@H](c3cc(OC)c(O)c(OC)c3)[C@H]3C(=O)OC[C@@H]32)OCO4)cc1 | 207 |
| COc1cc([C@@H]2c3cc(O)c(O)cc3[C@@H](Nc3ccccc3)[C@H]3COC(=O)[C@H]23)cc(OC)c1OC | 9 |
| COc1cc([C@@H]2c3cc(O)c(O)cc3[C@@H](Nc3ccccc3)[C@H]3COC(=O)[C@H]23)cc(OC)c1O | 84 |
| COc1cc([C@@H]2c3cc(O)c(O)cc3[C@@H](Nc3ccc([N+](=O)[O-])cc3)[C@H]3COC(=O)[C@H]23)cc(OC)c1OC | 23 |

Target: DNA topoisomerase II (Homo sapiens) (UniProt P11388+Q02880)
Assay: Inhibition of human DNA Topoisomerase II
Assay type: protein assay
Summary of the method: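 Human DNA topoisomerase II catalytic inhibition was tested at five concentrations (10, 20, 25, 50 and 100 μM). ID50 was set from the degree of inhibition observed across these concentrations.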

| Compound | ID50 [µM] |
| --- | --- |
| COc1cc([C@@H]2c3cc(O)c(O)cc3[C@@H](Nc3cccc(O)c3)[C@H]3COC(=O)[C@H]23)cc(OC)c1OC | 50 |
| COc1cc([C@@H]2c3cc(O)c(O)cc3[C@@H](Nc3cccc(O)c3)[C@H]3COC(=O)[C@H]23)cc(OC)c1O | 20 |
| COc1cc([C@@H]2c3cc(O)c(O)cc3[C@@H](Nc3ccc(F)cc3)[C@H]3COC(=O)[C@H]23)cc(OC)c1OC | 50 |
| COc1cc2c(cc1OC)[C@@H](Nc1ccc(C#N)cc1)[C@H]1COC(=O)[C@@H]1[C@@H]2c1cc(OC)c(OC)c(OC)c1 | > 100 |
| COc1cc2c(cc1OC)[C@@H](Nc1ccc([N+](=O)[O-])cc1)[C@H]1COC(=O)[C@@H]1[C@@H]2c1cc(OC)c(OC)c(OC)c1 | > 100 |
| COc1cc([C@@H]2c3cc(O)c(O)cc3[C@@H](Nc3ccc(F)cc3)[C@H]3COC(=O)[C@H]23)cc(OC)c1O | 25 |
| COc1cc([C@@H]2c3cc(O)c(O)cc3[C@@H](Nc3ccc(C#N)cc3)[C@H]3COC(=O)[C@H]23)cc(OC)c1O | 20 |
| COc1cc([C@@H]2c3cc(O)c(O)cc3[C@@H](Nc3ccc([N+](=O)[O-])cc3)[C@H]3COC(=O)[C@H]23)cc(OC)c1O | 20 |
| COc1cc([C@@H]2c3cc(O)c(O)cc3[C@@H](Nc3ccc(C#N)cc3)[C@H]3COC(=O)[C@H]23)cc(OC)c1OC | > 100 |
| CCOC(=O)c1ccc(N[C@@H]2c3cc(O)c(O)cc3[C@@H](c3cc(OC)c(O)c(OC)c3)[C@H]3C(=O)OC[C@@H]32)cc1 | 20 |
| COc1cc2c(cc1OC)[C@@H](Nc1ccc(C#N)cc1)[C@H]1COC(=O)[C@@H]1[C@@H]2c1cc(OC)c(O)c(OC)c1 | 50 |
| COc1cc2c(cc1OC)[C@@H](Nc1ccc([N+](=O)[O-])cc1)[C@H]1COC(=O)[C@@H]1[C@@H]2c1cc(OC)c(O)c(OC)c1 | 100 |
| CCOC(=O)c1ccc(N[C@@H]2c3cc(OC)c(OC)cc3[C@@H](c3cc(OC)c(OC)c(OC)c3)[C@H]3C(=O)OC[C@@H]32)cc1 | > 100 |
| CCOC(=O)c1ccc(N[C@@H]2c3cc(O)c(O)cc3[C@@H](c3cc(OC)c(OC)c(OC)c3)[C@H]3C(=O)OC[C@@H]32)cc1 | 100 |
| COc1cc2c(cc1OC)[C@@H](Nc1ccc(F)cc1)[C@H]1COC(=O)[C@@H]1[C@@H]2c1cc(OC)c(OC)c(OC)c1 | > 100 |
| COc1cc2c(cc1OC)[C@@H](Nc1ccc(F)cc1)[C@H]1COC(=O)[C@@H]1[C@@H]2c1cc(OC)c(O)c(OC)c1 | 50 |
| CCOC(=O)c1ccc(N[C@@H]2c3cc(OC)c(OC)cc3[C@@H](c3cc(OC)c(O)c(OC)c3)[C@H]3C(=O)OC[C@@H]32)cc1 | 100 |
| COc1cc([C@@H]2c3cc(O)c(O)cc3[C@@H](Nc3ccccc3)[C@H]3COC(=O)[C@H]23)cc(OC)c1OC | 50 |
| COc1cc([C@@H]2c3cc(O)c(O)cc3[C@@H](Nc3ccccc3)[C@H]3COC(=O)[C@H]23)cc(OC)c1O | 25 |
| COc1cc([C@@H]2c3cc(O)c(O)cc3[C@@H](Nc3ccc([N+](=O)[O-])cc3)[C@H]3COC(=O)[C@H]23)cc(OC)c1OC | > 100 |

Tested on: not listed separately
Assay: Concentration required for 50% reduction in KB cell number after 3-day incubation
Assay type: functional, cell-based, Homo sapiens

| Compound | IC50 [µM] |
| --- | --- |
| COc1cc([C@@H]2c3cc(O)c(O)cc3[C@@H](Nc3cccc(O)c3)[C@H]3COC(=O)[C@H]23)cc(OC)c1OC | > 2 |
| COc1cc([C@@H]2c3cc(O)c(O)cc3[C@@H](Nc3cccc(O)c3)[C@H]3COC(=O)[C@H]23)cc(OC)c1O | > 2.1 |
| COc1cc([C@@H]2c3cc4c(cc3[C@@H](Nc3ccc(C#N)cc3)[C@H]3COC(=O)[C@H]23)OCO4)cc(OC)c1O | 0.64 |
| COc1cc([C@@H]2c3cc(O)c(O)cc3[C@@H](Nc3ccc(F)cc3)[C@H]3COC(=O)[C@H]23)cc(OC)c1OC | > 2 |
| COc1cc2c(cc1OC)[C@@H](Nc1ccc(C#N)cc1)[C@H]1COC(=O)[C@@H]1[C@@H]2c1cc(OC)c(OC)c(OC)c1 | 5.8 |
| COc1cc2c(cc1OC)[C@@H](Nc1ccc([N+](=O)[O-])cc1)[C@H]1COC(=O)[C@@H]1[C@@H]2c1cc(OC)c(OC)c(OC)c1 | 7.3 |
| COc1cc([C@@H]2c3cc(O)c(O)cc3[C@@H](Nc3ccc(F)cc3)[C@H]3COC(=O)[C@H]23)cc(OC)c1O | > 2.1 |
| COc1cc([C@@H]2c3cc(O)c(O)cc3[C@@H](Nc3ccc(C#N)cc3)[C@H]3COC(=O)[C@H]23)cc(OC)c1O | 2 |
| COc1cc([C@@H]2c3cc(O)c(O)cc3[C@@H](Nc3ccc([N+](=O)[O-])cc3)[C@H]3COC(=O)[C@H]23)cc(OC)c1O | 1.5 |
| COc1cc([C@@H]2c3cc4c(cc3[C@@H](O[C@@H]3O[C@@H]5CO[C@@H](C)O[C@H]5[C@H](O)[C@H]3O)[C@H]3COC(=O)[C@H]23)OCO4)cc(OC)c1O [ETOPOSIDE] | 0.2 |
| COc1cc([C@@H]2c3cc(O)c(O)cc3[C@@H](Nc3ccc(C#N)cc3)[C@H]3COC(=O)[C@H]23)cc(OC)c1OC | > 2 |
| CCOC(=O)c1ccc(N[C@@H]2c3cc(O)c(O)cc3[C@@H](c3cc(OC)c(O)c(OC)c3)[C@H]3C(=O)OC[C@@H]32)cc1 | 1.46 |
| COc1cc2c(cc1OC)[C@@H](Nc1ccc(C#N)cc1)[C@H]1COC(=O)[C@@H]1[C@@H]2c1cc(OC)c(O)c(OC)c1 | < 0.77 |
| COc1cc([C@@H]2c3cc4c(cc3[C@@H](Nc3ccc([N+](=O)[O-])cc3)[C@H]3COC(=O)[C@H]23)OCO4)cc(OC)c1O | 0.49 |
| COc1cc2c(cc1OC)[C@@H](Nc1ccc([N+](=O)[O-])cc1)[C@H]1COC(=O)[C@@H]1[C@@H]2c1cc(OC)c(O)c(OC)c1 | 1.3 |
| CCOC(=O)c1ccc(N[C@@H]2c3cc(OC)c(OC)cc3[C@@H](c3cc(OC)c(OC)c(OC)c3)[C@H]3C(=O)OC[C@@H]32)cc1 | 5.5 |
| CCOC(=O)c1ccc(N[C@@H]2c3cc(O)c(O)cc3[C@@H](c3cc(OC)c(OC)c(OC)c3)[C@H]3C(=O)OC[C@@H]32)cc1 | > 1.8 |
| COc1cc2c(cc1OC)[C@@H](Nc1ccc(F)cc1)[C@H]1COC(=O)[C@@H]1[C@@H]2c1cc(OC)c(OC)c(OC)c1 | 7.6 |
| COc1cc([C@@H]2c3cc4c(cc3[C@@H](Nc3ccc(F)cc3)[C@H]3COC(=O)[C@H]23)OCO4)cc(OC)c1O | 0.24 |
| COc1cc2c(cc1OC)[C@@H](Nc1ccc(F)cc1)[C@H]1COC(=O)[C@@H]1[C@@H]2c1cc(OC)c(O)c(OC)c1 | 0.78 |
| CCOC(=O)c1ccc(N[C@@H]2c3cc(OC)c(OC)cc3[C@@H](c3cc(OC)c(O)c(OC)c3)[C@H]3C(=O)OC[C@@H]32)cc1 | < 0.7 |
| CCOC(=O)c1ccc(N[C@@H]2c3cc4c(cc3[C@@H](c3cc(OC)c(O)c(OC)c3)[C@H]3C(=O)OC[C@@H]32)OCO4)cc1 | 0.84 |
| COc1cc([C@@H]2c3cc(O)c(O)cc3[C@@H](Nc3ccccc3)[C@H]3COC(=O)[C@H]23)cc(OC)c1OC | > 2.1 |
| COc1cc([C@@H]2c3cc(O)c(O)cc3[C@@H](Nc3ccccc3)[C@H]3COC(=O)[C@H]23)cc(OC)c1O | > 2.2 |
| COc1cc([C@@H]2c3cc(O)c(O)cc3[C@@H](Nc3ccc([N+](=O)[O-])cc3)[C@H]3COC(=O)[C@H]23)cc(OC)c1OC | > 1.9 |
